bCat KO growth: beta-catenin-lacking colon tumor cell growth suppression. HCT116 beta-catenin knockout viability, CellTiter-Glo, 60 h; stronger effect = lower value. viability, % at 10 µM. actives 1.5% (n = 140,000). AID 818;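 active means viability at or under a set limit, the compound median less 4 SD, cut at about 6% in these data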
PTEN del growth: PTEN-deleted cell growth suppression; HCT116 PTEN-null viability, CellTiter-Glo, 60 h; stronger effect = lower value; viability, % at 10 µM; actives 1.2% (n = 140,000);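 active means viability at or below a set limit, 4 SD under the median of all tested compounds, cut at about 3.7% in these data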;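 further: PTEN knockout HCT116 line with beta catenin targeted HCT116 as companion control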
HUVEC prolif 384: human endothelial cell proliferation inhibition. HUVEC proliferation, CellTiter-Glo luminescence, 72 h; stronger effect = lower value. AID 648. actives 1.1% (n = 86,000). viability, % at 10 µM (by protocol);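 active means viability at or below 30%; inactive means viability above 30%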
Fibroblast inh: blocks proliferation of human lung fibroblasts; LL 47 human lung fibroblast viability, ATP luminescence; stronger effect = lower value; viability, % at 10 µM; actives 1.1% (n = 85,000); AID 719;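 active means viability at or below 50% in the single dose screen; inactive means viability above 50%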;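 further: compound exposure lasted 72 h before the ATP readout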
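material = human LL 47 lung fibroblast cells | dosing = compounds added from tenfold dosing solution, 0.1% DMSO final | timing = overnight cell rest, 72 h compound treatment at 37 °C | measured by = CellTiter-Glo luminescence measuring cellular ATP | evaluation = % viability versus median cells-only luminescence | control set = cell-only wells, no compound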
H69AR inhibit: blocks growth of human H69AR lung tumor cells; viability, % at 10 µM; H69AR lung tumor viability, ATP luminescence, 72 h; stronger effect = lower value; AID 598; actives 6% (n = 85,000);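 active means viability at or below 40%; inactive means viability above 40%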;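 further: multidrug resistant small cell line overexpressing MRP-1 efflux transporter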
Hits are given with their value; 0 = inactive; - = no result shown. The sample as a whole holds a higher share of hits than the screen did.

SMILES	bCat KO growth	PTEN del growth	HUVEC prolif 384	Fibroblast inh	H69AR inhibit
COc1ccccc1/C=C1\CCCC2=C1Nc1nnnn1C2c1ccccc1OC (stereo not drawn)	4.0	1.7	-	-	-
C[n+]1ccc(C(=O)N/N=C/c2ccco2)cc1	0	0	-	-	-
Cc1ccc(-c2nnc(Nc3ccccc3)c3ccccc23)cc1S(=O)(=O)NCC1CCCO1 (stereo not drawn)	0	0	-	-	-
CN1CCN(c2ncnc3c2sc2nc(N4CCOCC4)c4c(c23)CCC4)CC1	-	-	0	0	0
COc1cccc(-c2cc3nc(-c4ccccc4)cc(N4CCC5(CC4)OCCO5)n3n2)c1	0	0	0	0	0
CCOC(=O)c1c(C)[nH]c(C(=O)OCC(=O)Nc2ccc(OCC)cc2)c1C	0	0	-	-	-
O=C(Nc1nc(-c2ccccn2)cs1)c1ccc(Br)s1	0	0	24.1	26.8	13.1
CC(=O)Nc1ccc(S(=O)(=O)Nc2nc3ccccc3nc2Nc2ccc3ccccc3c2)cc1	0	0	-	-	-
COC(=O)C1=C(C(=O)OC)C2C(C)=CC(C)=CN2C(C(=O)OC)=C1C(=O)OC (stereo not drawn)	0	0	-	-	-
CC(C)(c1ccccc1)c1ccc(OCCCNCCO)cc1	1.8	0	25.6	0	0.9
O=C(N/N=C/c1cccn1-c1cccc(C(=O)O)c1)Nc1ccccc1	0	0	-	-	-
CN1CCN(Cc2nc3ccccc3c(=O)n2Cc2nc(-c3ccc([N+](=O)[O-])cc3)cs2)CC1	0.8	0.5	-	-	-
CC1=C(C(=O)OC(C)C)C(c2cncc(-c3ccc(F)cc3)c2)C(C#N)=C(N)O1 (stereo not drawn)	0	0	-	-	-
CCCCNC(=O)NCc1cnn(C)c1C	0	0	-	-	-
COc1ccc(-c2nsc3c(N4CCN(S(=O)(=O)c5ccccc5)CC4)ncnc23)cc1	-	-	0	0	6.2
COc1ccc(C(=O)/C=C(\C)Nc2ccc(NC(C)=O)cc2)cc1	0	0	-	-	-
CCCCCCn1c(CN2CCCCC2C)nc2c1c(=O)n(C)c(=O)n2C (stereo not drawn)	6.0	0	0	0	-
O=C(Nc1ncc(Cc2ccccc2)s1)c1cccs1	0	0	0	0	0
COC(=O)c1oc2c(c1C)C1(CCC2)SCCS1	0	0	0	0	37
Cc1ccc(Cl)cc1N1CCN(C(=O)Cc2cn(C)c3ccccc23)CC1	0	0	0	0	34
CC(=O)Nc1nc(-c2ccc(Cl)cc2)ns1	0	0	-	-	-
CC(C)(C)c1cc(NC(=O)c2cccc(S(=O)(=O)N3CCOCC3)c2)no1	0	0	-	-	-
c1cncc(-c2nc3ccccn3c2Nc2ccc3c(c2)OCCO3)c1	0	0	0	0	0
CCOc1ccccc1Nc1nc(-c2sc(NC(=O)c3ccccc3)nc2C)cs1	0	0	-	-	-
CC(C)CCn1c(SCc2ccc(Cl)cc2)nc2c1c(=O)[nH]c(=O)n2C	0	0	0	0	28.3
SMILES	bCat KO growth	PTEN del growth	HUVEC prolif 384	Fibroblast inh	H69AR inhibit
CCN(CC)S(=O)(=O)c1ccc(-c2nnc(SCC(=O)N3CCc4ccccc43)o2)cc1	-	-	0	35	4.4
Cc1[nH]nc2c1C(c1ccsc1C)C(C#N)=C(N)O2 (stereo not drawn)	0	1.2	-	-	-
CC(=O)Oc1ccc(N2C(=O)C3C(C2=O)C2(C)C=CC3(C)O2)cc1 (stereo not drawn)	-	-	0	27.0	2.3
Cc1cc(N2CCN(S(=O)(=O)c3ccccc3)CC2)c2ccccc2n1	0	0	0	0	0
COc1cc(N=c2ssnc2Cl)cc(OC)c1OC	0	0	0	47	1.7
CCOc1ccc2nc(NC(=O)Nc3cccs3)sc2c1	0	0	0	0	35.2
CCCc1nc([N+](=O)[O-])c(S(=O)(=O)c2ccccc2)n1CC(C)C	3.3	2.9	-	-	-
CCOC(=O)c1oc2ccc(S(=O)(=O)n3nc(-c4ccccc4)cc3N)cc2c1C	0	0	0	0	0
COc1ccc(-c2nnn(CC(=O)NCc3ccccc3)n2)cc1OC	0	0	0	0	0
Cc1nc(NC(=O)c2ccccc2)sc1-c1csc(N)n1	0	0	0	0	30
Cn1nc(C(=O)Nc2c(-c3ccccc3)nc3sccn23)c2ccccc2c1=O	0	0	0	40	26
CC(C)(C)NC(=O)c1cnn2c1NC(c1ccc(F)cc1)CC2C(F)(F)F (stereo not drawn)	0	0	0	33	0
COc1c(N2CCN(C(=S)NCc3ccccc3)C(C)C2)c(F)cc2c(=O)c(C(=O)O)cn(C3CC3)c12 (stereo not drawn)	0	0	0	0	2.5
Oc1ccc(Cl)cc1-c1cc(-c2ccccc2)n[nH]1	0	0	0	0	4.3
CC(C)(C)c1ccc(CN2N=Nc3ccccc3S2(=O)=O)cc1	0	0	9.6	17	0.7
Cc1ccccc1NC(=O)Cn1nnc(S(=O)(=O)c2ccc(C(C)(C)C)cc2)c1N	0	0	-	-	-
CCCCN(CC)CCNC(=O)CN1C(=O)COc2ccc(S(=O)(=O)N3CCCC3)cc21	0	0	-	-	-
CCOC(=O)CN1C(=O)C(=O)c2cccc(C)c21	0	0	0	0	33
CC1=C(C(=O)OC(C)C)C(c2cccs2)C(C(=O)OC(C)C)=C(C)N1	0	0	-	-	-
COc1ccc(-c2nnc3c4ccccc4c(C)nn23)cc1	0	0	0	0	32
CC1SC(c2ccc(Cl)cc2Cl)NC1=O (stereo not drawn)	0	0	0	0	0
Cc1cnc(C(=O)Nc2cccc3cccnc23)cn1	0	0	5.1	43	3.6
O=C(/C=C/c1ccccc1Cl)NCc1cccs1	0	0	-	-	-
O=C(Nc1ccc2oc(-c3ccccc3)nc2c1)c1ccncc1	0	0	0	0	0
CN=C1CC(SC)=C1c1ccc(C)cc1	0	0	0	33.3	38.5
SMILES	bCat KO growth	PTEN del growth	HUVEC prolif 384	Fibroblast inh	H69AR inhibit
Cc1cccc(N2CCN(S(=O)(=O)c3ccc(S(=O)(=O)N4CCCC4)cc3)CC2)c1C	0	0	0	0	16
Cc1nc(NC2=NCN(CCc3ccccc3)CN2)nc2c(C)cccc12	-	-	1.7	32	5.5
CCCCCn1c(=O)[nH]c2cc(C(=O)NCc3ccc4c(c3)OCO4)ccc2c1=O	0	0	0	0	31.6
O=C(c1ccccc1)c1ccc(OCC(O)CN2CCOCC2)cc1 (stereo not drawn)	-	-	0	0	0
CC(=O)c1ccc(OC(C)C)c(Cc2c(O)nc(N)[nH]c2=O)c1	0	0	-	-	-
Cc1cc(C)c(COCc2cc(/C=N/O)c(C)cc2C)cc1/C=N/O	0	0	0	0	18
Cc1ccc(C(=O)NCCc2nnc(SCC(=O)Nc3nc(-c4ccccc4)cs3)n2C)cc1	1.0	0.8	0	0	0
CC(Sc1ccc(Cl)cc1)C(=O)Nc1ccccc1-c1ccccc1 (stereo not drawn)	0	0	-	-	-
CCN(CC)S(=O)(=O)c1ccc(NC(=O)COC(=O)CNS(=O)(=O)/C=C/c2ccccc2)cc1	0	0	-	-	-
C=C1C(=O)[C@@]23[C@H](O)C[C@@H]4C(C)(C)CC[C@H](O)[C@@]4(C)[C@@H]2CC[C@@H]1[C@H]3O	2.1	1.3	-	-	-
